Results reported in ChEMBL document CHEMBL1129296, “Cardioselective antiischemic ATP-sensitive potassium channel openers. 4. Structure-activity studies on benzopyranylcyanoguanidines: replacement of the benzopyran portion” (J Med Chem, 1996).

Tests used:
Assay type in all cases: functional
[1] = organism: Rattus norvegicus; assay: Antiischemic potency was determined at 10 uM for increase in time to contracture by 25% in globally ischemic rat hearts.
[2] = organism: Rattus norvegicus; assay: Vasorelaxant potency was determined for inhibition of methoxamine contracted rat aorta.
Summary of the method: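 Vasorelaxation was measured in rat aorta precontracted with methoxamine. IC50 is the concentration giving relaxation of the contraction.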

[3] = organism: Rattus norvegicus; assay: Antiischemic potency was determined for increase in time to contracture by 25% in globally ischemic rat hearts.
Summary of the method: (§1)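 Isolated rat hearts were perfused, then subjected to total global ischemia. Contracture onset was taken as the time for end diastolic pressure to rise 5 mmHg above baseline. EC25 is the concentration that raises time to contracture by 25%.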

[4] = Ratio between Antiischemic potency to Vasorelaxant potency
Summary of the method: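 Cardioselectivity was taken as the ratio of two values. The first is the EC25 for a 25% increase in time to contracture, in globally ischemic isolated perfused rat hearts. The second is the IC50 for relaxation of methoxamine-contracted rat aorta.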

[5] = organism: Rattus norvegicus; assay: Antiischemic potency for increase in time to contracture by 25% in globally ischemic rat hearts.; summary of the method: as §1

Row | SMILES | IC50 [2] [µM] | Increase in time to contracture [1] [%] | EC25 [3] [µM] | Ratio [4] | Inhibition [5] [%]
1 | CC(C)(C)c1ccc(C#N)cc1NC(=O)Nc1ccccn1 | 25.7 | 25 | – | – | –
2 | CC(C)(C)c1ccc(C#N)cc1NC(=O)Nc1cccnc1 | 25.7 | 25 | 29.7 | 1.2 | –
3 | CC(C)(C)c1ccc(C#N)cc1NC(=O)Nc1cnccn1 | 15.3 | – | 11.9 | 0.77 | –
4 | N#Cc1ccc(-c2ccccc2)c(NC(=O)Nc2cccnc2)c1 | 22.8 | – | 12 | – | –
5 | CC(C)(C)c1ccc(C#N)cc1NC(=O)Nc1cncnc1 | 12.4 | 2 | – | – | –
6 | CC(C)(C)c1ccc(C#N)cc1NC(=O)Nc1ccncc1 | 7.8 | 14 | – | – | –
7 | Cc1ccc(S(=O)(=O)Nc2ccc(C#N)cc2NC(=O)Nc2cccnc2)cc1 | > 100 | – | – | – | 0

Stronger by IC50 [2], values ahead:

Row | IC50 [2] [µM] | SMILES | Increase in time to contracture [1] [%] | EC25 [3] [µM] | Ratio [4] | Inhibition [5] [%]
8 | 1 | N#Cc1ccc(Oc2ccccc2)c(NC(=O)Nc2cccnc2)c1 | – | 2 | – | –
9 | 1.7 | CC(C)(C)c1ccc(C#N)cc1NC(=O)Nc1ccccc1 | – | 33.8 | 19.9 | –
10 | 1.5 | CC1(C)CN(C(=O)Nc2cccnc2)c2cc(C#N)ccc21 | – | 28.3 | 18.8 | –
11 | 1.6 | CC(C)(C)c1ccc(C#N)cc1NC(=O)Nc1ccc(Cl)nc1 | – | 19.2 | 12 | –
12 | 1.4 | CC1(C)Oc2ccc(C#N)cc2[C@@H](/N=C(\NC#N)Nc2ccccc2)[C@@H]1O | – | 11 | 7.9 | –
13 | 1.3 | CC1(C)CC(NC(=O)Nc2ccccc2)c2cc(C#N)ccc21 (centres undefined) | – | 9.4 | 7.2 | –
14 | 1.2 | CC(C)(C)c1ccc(C#N)cc1/N=C(/NC#N)Nc1cccnc1 | 16 | – | – | –
15 | 6.7 | CC1(C)CCN(C(=O)Nc2ccccc2)c2cc(C#N)ccc21 | – | 26 | 3.9 | –
